ChEMBL document CHEMBL4715795, “Urolinin: The First Linear Peptidic Urotensin-II Receptor Agonist” (J Med Chem, 2016)
Peptide text beside a SMILES is read from it.

Columns and labels:
[1] = target: T1, Urotensin-2 receptor (Homo sapiens, UniProt Q9UKP6); assay: Agonist activity at human U-IIR expressed in HEK293-A cells by Fluo4-AM dye based intracellular calcium mobilization assay; assay type: functional, cell-based
T1 sequence (Q9UKP6 whole entry): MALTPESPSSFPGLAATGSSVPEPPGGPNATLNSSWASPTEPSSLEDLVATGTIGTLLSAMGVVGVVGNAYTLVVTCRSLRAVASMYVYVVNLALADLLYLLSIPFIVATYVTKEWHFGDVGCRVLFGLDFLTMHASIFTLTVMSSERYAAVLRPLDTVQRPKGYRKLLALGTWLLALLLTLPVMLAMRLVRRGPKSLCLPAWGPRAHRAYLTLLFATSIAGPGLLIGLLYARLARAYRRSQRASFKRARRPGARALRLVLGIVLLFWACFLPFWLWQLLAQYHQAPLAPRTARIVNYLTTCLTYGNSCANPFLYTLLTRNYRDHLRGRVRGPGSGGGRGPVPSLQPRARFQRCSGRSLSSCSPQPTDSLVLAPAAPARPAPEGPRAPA

[2] = Half life in 25% human serum by RP-HPLC analysis; assay type: ADME, cell-free
In short: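 Peptide at 50 μg/mL final in RPMI with 25% (v/v) human serum, pre-equilibrated at 37 °C. Samples taken at set times into 6% TCA, iced 15 min, spun at 18000g. Supernatant run on C18 RP-HPLC, 25–80% acetonitrile gradient over 15 min at 30 °C, absorbance at 214 and 280 nm.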

[3] = target: T1, Urotensin-2 receptor; assay: Displacement of [125I-Tyr9]-U-II from human U-IIR expressed in HEK293-A cells incubated for 30 mins by gamma counting based competition radioligand binding assay; assay type: cell-based
[4] = target: Somatostatin receptor type 1 (Homo sapiens, UniProt P30872); assay: Displacement of [125I-Tyr11]-SS14 from human SSTR1 expressed in HEK293-A cells incubated for 30 mins by gamma counting based competition radioligand binding assay; assay type: cell-based
Chain of Somatostatin receptor type 1 (P30872 whole entry): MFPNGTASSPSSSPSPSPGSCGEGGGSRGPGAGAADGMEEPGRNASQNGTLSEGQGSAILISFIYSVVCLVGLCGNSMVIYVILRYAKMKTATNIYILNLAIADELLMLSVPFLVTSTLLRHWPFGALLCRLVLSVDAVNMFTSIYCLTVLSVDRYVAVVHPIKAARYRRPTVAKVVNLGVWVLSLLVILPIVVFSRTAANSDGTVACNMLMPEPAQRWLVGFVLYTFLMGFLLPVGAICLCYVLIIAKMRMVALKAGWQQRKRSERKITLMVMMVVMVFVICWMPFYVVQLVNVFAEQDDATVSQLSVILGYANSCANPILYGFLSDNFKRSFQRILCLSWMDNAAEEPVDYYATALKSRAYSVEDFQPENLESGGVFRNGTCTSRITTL
In short: (§1)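 Competition binding on HEK293A cells overexpressing the given human SSTR subtype, seeded overnight. Binding buffer: 50 mM Tris-HCl pH 7.4, 5 mM MgCl2, 1 mM CaCl, 0.5% BSA, protease inhibitors. 100000 cpm [125I-Tyr11]-SS14 (chloramine-T iodinated, HPLC-purified) with varying competitor, 30 min at 37 °C. Cells washed four times in cold buffer, lysed in 1 N NaOH, gamma counted. Mean ± SD, three experiments in duplicate.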

[5] = target: Somatostatin receptor type 2 (Homo sapiens, UniProt P30874); assay: Displacement of [125I-Tyr11]-SS14 from human SSTR2 expressed in HEK293-A cells incubated for 30 mins by gamma counting based competition radioligand binding assay; assay type: cell-based; in short: as §1
Chain of Somatostatin receptor type 2 (P30874 whole entry): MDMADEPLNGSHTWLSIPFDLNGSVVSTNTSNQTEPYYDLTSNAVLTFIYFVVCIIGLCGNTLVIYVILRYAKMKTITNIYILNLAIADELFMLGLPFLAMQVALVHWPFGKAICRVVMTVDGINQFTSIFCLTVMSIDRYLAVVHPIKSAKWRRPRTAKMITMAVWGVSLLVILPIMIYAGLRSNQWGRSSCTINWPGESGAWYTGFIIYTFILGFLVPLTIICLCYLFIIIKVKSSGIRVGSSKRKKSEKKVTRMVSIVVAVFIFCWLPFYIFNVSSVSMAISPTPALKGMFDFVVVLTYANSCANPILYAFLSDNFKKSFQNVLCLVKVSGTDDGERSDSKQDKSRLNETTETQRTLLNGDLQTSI

[6] = target: Somatostatin receptor type 3 (Homo sapiens, UniProt P32745); assay: Displacement of [125I-Tyr11]-SS14 from human SSTR3 expressed in HEK293-A cells incubated for 30 mins by gamma counting based competition radioligand binding assay; assay type: cell-based; in short: as §1
Chain of Somatostatin receptor type 3 (P32745 whole entry): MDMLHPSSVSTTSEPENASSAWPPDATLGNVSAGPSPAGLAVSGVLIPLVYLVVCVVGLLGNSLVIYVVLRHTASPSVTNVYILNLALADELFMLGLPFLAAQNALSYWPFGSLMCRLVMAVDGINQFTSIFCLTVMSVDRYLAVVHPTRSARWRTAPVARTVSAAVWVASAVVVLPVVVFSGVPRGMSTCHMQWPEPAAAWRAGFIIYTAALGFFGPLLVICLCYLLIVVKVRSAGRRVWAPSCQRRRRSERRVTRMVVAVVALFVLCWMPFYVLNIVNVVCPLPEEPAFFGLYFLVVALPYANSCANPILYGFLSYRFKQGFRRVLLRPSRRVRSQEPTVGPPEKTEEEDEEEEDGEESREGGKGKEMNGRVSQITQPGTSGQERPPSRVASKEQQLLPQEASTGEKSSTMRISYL

[7] = target: Somatostatin receptor type 5 (Homo sapiens, UniProt P35346); assay: Displacement of [125I-Tyr11]-SS14 from human SSTR5 expressed in HEK293-A cells incubated for 30 mins by gamma counting based competition radioligand binding assay; assay type: cell-based; in short: as §1
Chain of Somatostatin receptor type 5 (P35346 whole entry): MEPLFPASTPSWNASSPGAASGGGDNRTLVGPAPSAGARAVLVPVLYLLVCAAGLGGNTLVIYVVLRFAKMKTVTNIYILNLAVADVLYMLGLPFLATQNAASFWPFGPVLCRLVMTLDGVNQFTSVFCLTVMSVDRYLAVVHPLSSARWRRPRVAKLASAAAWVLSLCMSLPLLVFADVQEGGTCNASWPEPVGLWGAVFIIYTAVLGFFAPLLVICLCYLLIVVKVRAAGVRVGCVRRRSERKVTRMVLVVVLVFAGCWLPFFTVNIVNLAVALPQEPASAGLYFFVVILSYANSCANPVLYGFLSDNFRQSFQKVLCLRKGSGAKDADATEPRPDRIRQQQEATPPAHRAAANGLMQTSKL

[8] = target: T2, Urotensin-2 receptor (Homo sapiens) (UniProt Q9UKP6); assay: Agonist activity at human U-IIR expressed in HEK293-A cells at 500 nM by Fluo4-AM dye based intracellular calcium mobilization assay relative to control; assay type: functional, cell-based; details: filed as agonist
T2 sequence (whole entry): T1 sequence (Q9UKP6 whole entry)

[9] = target: T2, Urotensin-2 receptor (Homo sapiens); assay: Agonist activity at human U-IIR expressed in HEK293-A cells at 500 nM by Fluo4-AM dye based intracellular calcium mobilization assay relative to control; details: filed as agonist, dose nM 500

CC[C@H](NC(=O)[C@H](Cc1ccc(O)c([N+](=O)[O-])c1)NC(=O)[C@H](CCCCN)NC(=O)[C@H](Cc1c[nH]c2ccccc12)NC(=O)[C@H](Cc1c[nH]c2ccccc12)NC(=O)[C@H](N)CC(N)=O)C(N)=O
EC50 [1]: 0.00475 µM | half-life [2]: 22 h | IC50 [3]: 0.6 µM | IC50 [4]: 6.72 µM | IC50 [5]: 37.5 µM | IC50 [6]: 6.07 µM | IC50 [7]: 28.4 µM

CC(=O)N[C@@H](Cc1ccccc1)C(=O)N[C@@H](Cc1c[nH]c2ccccc12)C(=O)N[C@@H](CCCCN)C(=O)N[C@@H](Cc1ccc(O)cc1)C(N)=O (Ac-FWKY-NH2)
%max [8]: 57% | %max [9]: 57%
